From ChEMBL document CHEMBL3396991 (Eur J Med Chem, 2015)

Experiments:
[1] = target: Kappa-type opioid receptor (Rattus norvegicus, UniProt P34975); assay: Displacement of [3H]U69593 from rat recombinant kappa opioid receptor expressed in CHO cells after 60 mins; type: cell-based
Mu-type opioid receptor = Mu-type opioid receptor (Homo sapiens, UniProt P35372); assay: Displacement of [3H]diprenorphine from human recombinant mu opioid receptor expressed in HEK cells after 60 mins; type: cell-based, HEK293
Chain of Mu-type opioid receptor (P35372 whole entry): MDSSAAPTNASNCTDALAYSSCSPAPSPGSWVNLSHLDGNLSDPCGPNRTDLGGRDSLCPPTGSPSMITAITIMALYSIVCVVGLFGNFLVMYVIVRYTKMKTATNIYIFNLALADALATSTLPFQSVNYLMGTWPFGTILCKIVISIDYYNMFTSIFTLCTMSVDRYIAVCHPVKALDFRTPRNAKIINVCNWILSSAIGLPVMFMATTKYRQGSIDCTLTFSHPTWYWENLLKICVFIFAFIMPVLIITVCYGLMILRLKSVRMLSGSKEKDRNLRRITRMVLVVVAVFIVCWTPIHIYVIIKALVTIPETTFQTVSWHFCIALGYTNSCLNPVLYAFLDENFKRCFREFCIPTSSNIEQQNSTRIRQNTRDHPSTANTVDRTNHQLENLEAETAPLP

[2] = target: Delta-type opioid receptor (Homo sapiens, UniProt P41143); assay: Displacement of [3H]DADLE from human recombinant delta opioid receptor expressed in HEK cells after 60 mins; type: cell-based, HEK293
Chain of Delta-type opioid receptor (P41143 whole entry): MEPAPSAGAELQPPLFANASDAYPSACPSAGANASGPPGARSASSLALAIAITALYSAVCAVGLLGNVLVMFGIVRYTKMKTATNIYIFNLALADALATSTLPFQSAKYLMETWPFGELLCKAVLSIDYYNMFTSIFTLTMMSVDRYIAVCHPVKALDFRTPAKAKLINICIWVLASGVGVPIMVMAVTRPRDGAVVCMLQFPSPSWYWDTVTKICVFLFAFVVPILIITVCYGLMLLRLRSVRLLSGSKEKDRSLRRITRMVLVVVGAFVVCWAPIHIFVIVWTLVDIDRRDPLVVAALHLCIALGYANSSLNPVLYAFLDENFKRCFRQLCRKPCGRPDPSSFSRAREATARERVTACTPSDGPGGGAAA

[3] = Selectivity ratio of Ki for human recombinant mu opioid receptor to Ki for rat recombinant kappa opioid receptor
[4] = Selectivity ratio of Ki for human recombinant delta opioid receptor to Ki for rat recombinant kappa opioid receptor
In short: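 Ratio of DOR Ki to KOR Ki. […] Both assays in 50 mM Tris pH 7.4 at room temperature, eight concentrations.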

[5] = target: Kappa-type opioid receptor (Homo sapiens, UniProt P41145); assay: Antagonist activity at kappa opioid receptor (unknown origin)
Chain of Kappa-type opioid receptor (Homo sapiens, UniProt P41145) (P41145 whole entry): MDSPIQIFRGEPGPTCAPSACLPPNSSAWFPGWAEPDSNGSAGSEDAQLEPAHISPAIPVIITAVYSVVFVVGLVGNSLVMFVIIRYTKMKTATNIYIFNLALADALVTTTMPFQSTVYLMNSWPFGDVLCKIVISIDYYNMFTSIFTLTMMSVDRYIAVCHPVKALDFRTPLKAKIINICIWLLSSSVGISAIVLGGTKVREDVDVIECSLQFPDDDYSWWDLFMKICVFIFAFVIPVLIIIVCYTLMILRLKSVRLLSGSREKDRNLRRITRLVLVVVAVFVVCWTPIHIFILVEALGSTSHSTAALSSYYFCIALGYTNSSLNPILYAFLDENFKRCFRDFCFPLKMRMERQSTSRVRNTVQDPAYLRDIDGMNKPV

Homo sapiens [6] = organism: Homo sapiens; assay: Selectivity ratio of Ki for mu opioid receptor (unknown origin) to Ki for kappa opioid receptor (unknown origin)
In short: (§1)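 Ratio of two Ki values from radioligand displacement. KOR: rat recombinant receptor in CHO cells, [³H]U69593 (1 nM), 60 min. MOR: human recombinant receptor in HEK cells, [³H]diprenorphine (0.4 nM), 120 min. Both in 50 mM Tris pH 7.4 at room temperature with eight test concentrations. Ki is the mean ± SD of at least three experiments.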

Homo sapiens [7] = organism: Homo sapiens; assay: Selectivity ratio of Ki for delta opioid receptor (unknown origin) to Ki for kappa opioid receptor (unknown origin)
In short: as §1, with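 “DOR:” for “MOR:”, “receptor, [³H]DADLE (0.5” for “receptor in HEK cells, [³H]diprenorphine (0.4”, “three independent” for “three”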

Chain of Kappa-type opioid receptor (Rattus norvegicus, UniProt P34975) (P34975 whole entry): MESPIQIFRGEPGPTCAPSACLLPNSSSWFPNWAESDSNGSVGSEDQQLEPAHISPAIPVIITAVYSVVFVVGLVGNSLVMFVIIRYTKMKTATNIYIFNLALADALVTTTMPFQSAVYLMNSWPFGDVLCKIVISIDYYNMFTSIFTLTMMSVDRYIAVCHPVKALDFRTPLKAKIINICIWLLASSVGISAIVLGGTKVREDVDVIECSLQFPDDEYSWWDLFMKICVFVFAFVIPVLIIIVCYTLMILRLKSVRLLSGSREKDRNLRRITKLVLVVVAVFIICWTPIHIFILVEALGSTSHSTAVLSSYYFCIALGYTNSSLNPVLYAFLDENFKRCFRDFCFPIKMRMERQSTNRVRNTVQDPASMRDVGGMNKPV

Row | Ki [5] [nM] | Ratio Ki (Homo sapiens [6]) | Ratio Ki (Homo sapiens [7]) | SMILES | Ki [1] [nM] | Ki (Mu-type opioid receptor) [nM] | Ki [2] [nM] | Ratio Ki [3] | Ratio Ki [4]
1 | – | – | – | CC(C)[C@@H](CN1CC[C@@](C)(c2cccc(O)c2)[C@@H](C)C1)NC(=O)[C@H]1Cc2ccc(O)cc2CN1CCCF | 1.62 | 19.6 | 254 | 12.2 | 159
2 | 0.8 | 30 | 194 | Cc1cc(C)cc([C@@H]2CCCN2Cc2ccc(Oc3ccc(C(N)=O)cc3F)cc2)c1 [ATICAPRANT] | – | – | – | – | –
3 | – | – | – | CC(C)[C@@H](CN1CC[C@@](C)(c2cccc(O)c2)[C@@H](C)C1)NC(=O)[C@H]1Cc2ccc(OCCCF)cc2CN1 | 8.19 | 57.5 | 72.9 | 7 | 8.9
4 | – | – | – | CC(C)[C@@H](CN1CC[C@@](C)(c2cccc(O)c2)[C@@H](C)C1)NC(=O)[C@H]1Cc2ccc(O)cc2CN1 [JDTIC] | 0.32 | – | – | – | –
5 | – | – | – | CC(C)[C@@H](CN1CC[C@@](C)(c2cccc(O)c2)[C@@H](C)C1)NC(=O)[C@H]1Cc2ccc(OCCF)cc2CN1 | 24 | 63.1 | 81.3 | 2.6 | 3.4
6 | – | – | – | CC(C)[C@@H](CN1CC[C@@](C)(c2cccc(O)c2)[C@@H](C)C1)NC(=O)[C@H]1Cc2ccc(O)cc2CN1CCF | 5.51 | 13.2 | 72.8 | 2.4 | 13.2
